Experimental data taken from PMC11610768 (The AAPS journal, 2023).
Read-outs that look alike come from different tables or passages of the source.

Columns and labels:
cyclin D1 in A2780 cells = assay: Concentration-dependent changes in cyclin D1 in A2780 cells; assay type: cell-based, human; conditions: 24 h exposure, 1-15 µM, ELISA
Summary of the method: (§1)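 Cells grown in RPMI 1640 with 10% FBS and 1% antibiotic-antimycotic, seeded overnight at 37°C, 5% CO2, then exposed to test compound (DMSO) at 0–15 µM for 24 h. SKOV3 only: 2–24 h time course at 2.5 and 10 µM, and washout after 24 h at 10 µM with recovery at 4, 8, 24 h. Cyclin D1 measured by sandwich ELISA (5 µg protein, duplicates, OD 450 nm) and by western blot (20 µg lysate, β-actin reprobe).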

cyclin D1 in SKOV3 cells = assay: Concentration- and time-dependent changes in cyclin D1 in SKOV3 cells; assay type: cell-based, human
Summary of the method: as §1

mortalin = assay: Western blot of total mortalin in ovarian cancer cells; assay type: cell-based, human
[1] = assay type: in vivo, mice
Summary of the method: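 Tumour-bearing nude mice (intraperitoneal SKOV3) received 60 mg/kg oral daily for 7 days in 30% Kolliphor HS 15. Saphenous blood was taken at 1, 4, 6, 8, 12 h after the first dose and at troughs 24–144 h, with 3 mice per point in rotating subgroups. Tissues were taken after the last dose. For HPLC-UV, plasma or tissue homogenate (3 mL/g phosphate buffer, pH 7.4) plus internal standard underwent acetonitrile precipitation, centrifugation and filtration. LLOQ 5 ng/mL; values given as mean ± SD.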

[2] = tested on: cyclin D1 in SKOV3 tumors; assay: Cyclin D1 in SKOV3 xenograft tumors; assay type: in vivo, mice; conditions: 60 mg/kg oral once daily, observed at 12 h
Summary of the method: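 Female athymic nude mice (Foxn1nu, 6–8 weeks) were given intraperitoneal SKOV3-luc cells, and tumours were confirmed after about 3 weeks. Dosing: 60 mg/kg oral, daily for 7 days, as a suspension in 30% Kolliphor HS 15 (6 mg/mL, 10 mL/kg); vehicle controls, n = 3. Tumours were taken after the last dose; archived 24-h single-dose tumours were also used. Lysate (5 µg protein) run in a total cyclin D1 sandwich ELISA in duplicate, read at OD 450 nm.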

ccK18 = ccK18 quantification in mouse plasma; assay type: in vivo, mice; conditions: single IV dose 10 mg/kg, 2–4 h after dosing; vehicle approx 700 U/L
[3] = single oral dose study, tumor-bearing mice; cited from earlier work
xenograft tumor models = conditions: 60 mg/kg QD; cited from earlier work
colorectal tumors = conditions: APCmin/+ mouse, cited from earlier work
[4] = animal models; cited from earlier work
[5] = 60 mg/kg oral once daily for seven days
[6] = 60 mg/kg oral once daily, at 1 h

CC1(C)CC(C)(C)c2cc(NC(=S)Nc3ccc([N+](=O)[O-])cc3)ccc2S1 [SHetA2]
maximum inhibition of cyclin D1 levels (cyclin D1 in A2780 cells): ~ 80% | cyclin D1 level restored, of baseline (cyclin D1 in SKOV3 cells; 24 h after drug removal, after 24 h exposure to 10 µM): over 80% | IC50 (cyclin D1 in SKOV3 cells; Homo sapiens, SK-OV-3, read-out: IC50 of cyclin D1 reduction): 4 to 5 µM | maximum inhibition of cyclin D1 levels (cyclin D1 in SKOV3 cells; SKOV3 cells, 24 h exposure, 1-15 µM, ELISA): ~ 70% | time at which cyclin D1 levels began to recover after drug removal (cyclin D1 in SKOV3 cells; after 24 h exposure to 10 µM, drug removed from culture medium): 4 h | cyclin D1 reduction / inhibition observed (cyclin D1 in SKOV3 cells; cancer cells (cell line not named at the place), dose-dependent): up to 70% | effect on total mortalin levels (mortalin): no effect | accumulation of the drug in plasma [1, 5]: No significant accumulation | mean trough concentrations in the plasma [1, 5]: 18.8 ± 6.6 ng/mL | peak tumor concentration [1, 6]: around 4,000 ng/ml | peak tumor concentration (equivalent) [1, 6]: ~ 10 µM | maximum reduction in cyclin D1 in tumor [2]: ~ 70% | peak plasma ccK18 level (ccK18): 913 U/L | elimination half-life [3]: 4.5 h | antitumor activity (xenograft tumor models): 40–60% | reduction of cyclin D1 in the tumors (colorectal tumors; 30 mg/kg QD): 50% | reduction of cyclin D1 in the tumors (colorectal tumors; 60 mg/kg QD): 90% | reduction of incidence of colorectal tumors (colorectal tumors; QD doses of 30 or 60 mg/kg): over 50% | adverse effects in genetic toxicology assays and toxicity tests [4]: no adverse effects observed
